cardiac RTF act: increases calcium sensitivity of human cardiac regulated thin filaments. P19429+P45379. IANBD-labeled TnC RTF fluorescence at EC20 calcium; 0% EC20 calcium, 100% full calcium. activation, % at 7.2 µM. 340,000 compounds, 0.24% hits. AID 493008;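 active means activation above the mean over all tested compounds plus 3 SD, cut at about 30% in these data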;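 further: rise in fluorescence read as greater calcium sensitivity of cardiac thin filaments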
C-LANA FP: KSHV C-LANA DNA binding inhibition; MBP-C-LANA/FAM-LBS DNA binding, fluorescence polarization; inhibition, % at 9 µM; 340,000 compounds, 0.078% hits; AID 504423;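 active means highest replicate inhibition at or above 60% at 9 µM, even if other replicates fall short; inactive means all replicates below 60% inhibition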
Keap1 Nrf2 FP: inhibitors of human Keap1-Nrf2 protein-protein interaction | inhibition, % at 9.4 µM | Q14145 | 340,000 compounds, 0.15% hits | Keap1 Kelch-Nrf2 peptide fluorescence polarization, 1536-well; in the data active means inhibition above about 12%;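 further: human Keap1 Kelch domain with fluorescein labeled Nrf2 9mer peptide probe; higher means more block of Keap1 binding to Nrf2 peptide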
Target sequence (Q14145 whole entry, looked up, the tested form may be a part): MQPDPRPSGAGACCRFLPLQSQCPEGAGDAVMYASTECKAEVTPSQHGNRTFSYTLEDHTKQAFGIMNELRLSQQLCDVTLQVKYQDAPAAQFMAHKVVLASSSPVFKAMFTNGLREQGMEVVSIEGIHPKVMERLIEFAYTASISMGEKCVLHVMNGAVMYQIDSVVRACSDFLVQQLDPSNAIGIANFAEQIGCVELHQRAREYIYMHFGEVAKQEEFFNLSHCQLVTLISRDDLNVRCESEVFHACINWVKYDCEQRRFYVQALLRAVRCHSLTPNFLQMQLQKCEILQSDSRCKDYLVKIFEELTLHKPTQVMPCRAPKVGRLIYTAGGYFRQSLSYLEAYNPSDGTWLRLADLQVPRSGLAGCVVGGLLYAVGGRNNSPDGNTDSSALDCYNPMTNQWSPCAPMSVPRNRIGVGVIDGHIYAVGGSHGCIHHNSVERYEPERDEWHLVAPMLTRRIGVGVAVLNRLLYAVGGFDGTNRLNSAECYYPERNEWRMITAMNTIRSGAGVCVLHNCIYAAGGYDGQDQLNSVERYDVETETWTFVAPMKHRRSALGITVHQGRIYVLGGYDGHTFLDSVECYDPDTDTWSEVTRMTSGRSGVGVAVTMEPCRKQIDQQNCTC
DDE Tn6 FP inh: DD(E)-Tn6 binding inhibition, primary FP screen. P02675. inhibition, % at 8.3 µM. 370,000 compounds, 0.21% hits. AID 720509. Fibrin DD(E) TRITC-Tn6 fluorescence polarization displacement;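 active means inhibition above a per-campaign cutoff: mean of compounds within control limits plus 3 SD, cut at about 15% in these data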
DDE Tn7 FP inh: disrupts Tn7 cyclic peptide binding to fibrin D-Dimer-E complex; FP displacement of FITC-Tn7 peptide from fibrin DD(E); 0% = median of compound wells per plate; AID 720508; 370,000 compounds, 0.13% hits; inhibition, % at 8.3 µM;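 active means inhibition above the mean of compounds falling within the control limits plus 3 SD of them, cut at about 14% in these data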
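Assay system: Human clot-derived fibrin DD(E) complex | Buffer or medium: Tris/NaCl/CaCl2 buffer, pH 7.8 | Repeats: One replicate per compound | Benchmarks: Aha-Tn7 high control | Measure: % inhibition scaled between sample-field median and high-control FP | Schedule: 10 min plus 3 h, room temperature | Signal: Fluorescence polarization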
RTF Ca sens inh: cardiac RTF calcium desensitization | P19429+P45379 | IANBD-labeled cardiac RTF, Ca2+ fluorescence | inhibition, % at 7.15 µM | 340,000 compounds, 0.12% hits | AID 493244;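 active means inhibition above the mean inhibition of all tested compounds plus 3 SD, cut at about 17% in these data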;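 further: assay run at fixed EC70 calcium of 1.6 mM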
RTF Ca inh conf: cardiac RTF calcium sensitivity inhibition, confirmation; shares compounds with RTF Ca sens inh; 360 compounds, 8% hits; reconstituted cardiac thin filaments, calcium sensitivity fluorescence; inhibition, % at 7.15 µM; in the data active means inhibition above about 18%
DNA intercal 2: intercalates DNA, flagged as C-LANA false positive; shares compounds with C-LANA FP; Acridine orange-DNA displacement, fluorescence polarization; AC50, µM (titrated, usually from 35 µM); 20 tested, under 10 active; AID 588364;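 active means signal drop with an AC50 no more than ten times the top valid dose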
Keap1 TSA: Keap1 (human) Kelch domain binding. Keap1 Kelch thermal shift, delta Tm; stronger effect = higher value. shares compounds with Keap1 Nrf2 FP. 400 compounds, 8% hits. max delta Tm, degrees C; in the data active means max delta Tm above about 0.48 degrees C
Dye-only ctr: counter-screen for Keap1 thermal shift hits: dye-only artifacts. AID 651858. delta Tm, degrees C (concentration not given with the values). Sypro Orange dye-only thermal melt, no protein, delta Tm; top dose 26 µM. 140 tested, under 10 active. shares compounds with Keap1 Nrf2 FP;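 active means at highest dose tested, delta Tm positive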
Each line names hits and unclear results; the compound was inactive in the other large screens (follow-up assays come after a bar, where shown). Sampled rows, rich in hits. Any-hit rate of the full collection: about 0.73%.

Cc1ccc2cc(C(c3nnnn3C3CCCC3)N(Cc3ccccc3)Cc3ccco3)c(=O)[nH]c2c1 (centres undefined)	none
Nc1nnc(SCC(=O)N2CCN(c3ccccc3)CC2)n1-c1ccccc1	RTF Ca sens inh 18 | RTF Ca inh conf inactive
CN1CCN(/N=C/c2ccc(N(c3ccccc3)c3ccccc3)cc2)CC1	none
O=C1C(=Cc2ccco2)CCC1=Cc1ccco1	C-LANA FP 115.7, Keap1 Nrf2 FP 20.1, RTF Ca sens inh 28.8 | RTF Ca inh conf 60.4 | Keap1 TSA 0.86
COc1cc(/C=C/C(=O)OCC(=O)c2ccc3c(c2)NC(=O)CO3)ccc1OC(F)F	Keap1 Nrf2 FP 21.1 | Keap1 TSA inactive | Dye-only ctr inactive
Cc1cccc(NC(=O)CCN2CCCCC2)c1	Keap1 Nrf2 FP 31.8 | Keap1 TSA inactive | Dye-only ctr inactive
Cc1ccc(O)c(C(=O)c2cc(C#N)c(=O)n(-c3c(C)n(C)n(-c4ccccc4)c3=O)c2)c1	none
CCN(CC)c1ccc(/C=N/NC(=O)c2c(Cl)cnn2C)c(O)c1	Keap1 Nrf2 FP 21.7 | Keap1 TSA inactive
O=C(COC(=O)c1cccs1)Nc1cccc(S(=O)(=O)NC2=NCCCCC2)c1	none
CN1C(=O)N(CC(=O)Nc2nccs2)C(=O)C12CCCCC2	none
CC(=O)N1CCN(S(=O)(=O)c2cccc(C(=O)NNC(=O)c3ccc(Br)cc3)c2)CC1	cardiac RTF act 44.2, Keap1 Nrf2 FP 47.7 | Keap1 TSA inactive | Dye-only ctr inactive
CCCCN1CC(COCc2ccccc2)Oc2cccc(Oc3ccc(OC)cc3)c2S1(=O)=O (centres undefined)	none
CCCCCCN1CCS(=O)(=O)N(Cc2ccc(C)cc2)C(C(=O)OC)C1 (centres undefined)	none (no result: cardiac RTF act, C-LANA FP, Keap1 Nrf2 FP, RTF Ca sens inh)
O=C(NCCCN1CCC(Cc2ccccc2)CC1)C1CCN(S(=O)(=O)N2CCC3(CC2)OCCO3)CC1	none
Brc1ccc(-c2csc(N3CCNCC3)n2)cc1	none (no result: cardiac RTF act, C-LANA FP, Keap1 Nrf2 FP, RTF Ca sens inh)
O=c1[nH]c(=S)[nH]c2c1C(c1ccc(Br)cc1)c1c([nH]c(=S)[nH]c1=O)O2	C-LANA FP 112.5, Keap1 Nrf2 FP 45.0, RTF Ca sens inh 69.3 | RTF Ca inh conf inactive | Keap1 TSA inactive | Dye-only ctr inactive
O=C(O)C1Nc2c(O)cc(Cl)c([N+](=O)[O-])c2C2C=CCC12 (centres undefined)	C-LANA FP 120.4, Keap1 Nrf2 FP 42.0, RTF Ca sens inh 85.9 | RTF Ca inh conf 35.8 | DNA intercal 2 inactive | Keap1 TSA 0.92
CC(=O)c1ccc2c(c1)C1C=CCC1C(C(=O)O)N2 (centres undefined)	C-LANA FP 113.6, Keap1 Nrf2 FP 20.5 (no result: cardiac RTF act, RTF Ca sens inh) | DNA intercal 2 inactive | Keap1 TSA 2.1 | Dye-only ctr inactive
COC(=O)C1CN(Cc2ccc(OC)cc2)CCS(=O)(=O)N1Cc1ccc(C(F)(F)F)cc1 (centres undefined)	none (no result: cardiac RTF act, C-LANA FP, Keap1 Nrf2 FP, RTF Ca sens inh)
O=S(=O)([N-]c1nc2ccccc2nc1-[n+]1ccc(-c2ccncc2)cc1)c1ccccc1	cardiac RTF act 51.0, Keap1 Nrf2 FP 17.2 | Keap1 TSA inactive | Dye-only ctr inactive
CCCCCNC(=O)C1C(=O)Nc2ccccc2C(=O)N1c1ccc(OC)cc1 (centres undefined)	none (no result: cardiac RTF act, C-LANA FP, Keap1 Nrf2 FP, RTF Ca sens inh)
COc1ccc(/C=C2\CC3(OC(=O)c4ccccc4)CCCN2C3)cc1 (centres undefined)	none (no result: cardiac RTF act, C-LANA FP, Keap1 Nrf2 FP, RTF Ca sens inh)
C[C@H](CO)N1C[C@H](C)[C@@H](CN(C)S(=O)(=O)c2ccc(F)cc2)Oc2ccc(NC(=O)Nc3ccccc3)cc2C1=O	none
Nc1c(C(=O)Nc2ccccc2F)sc2nc(Cc3ccccc3)cc(C(F)(F)F)c12	cardiac RTF act 49.3, Keap1 Nrf2 FP 32.9 | DNA intercal 2 19.4µM | Keap1 TSA inactive
CCCCCN1CCCCC(NC(=O)Cc2ccccc2)C1=O (centres undefined)	none (no result: cardiac RTF act, C-LANA FP, Keap1 Nrf2 FP, RTF Ca sens inh)
Cc1snc(S(=O)(=O)/C(C#N)=N/Nc2cccc(C(F)(F)F)c2)c1C#N	Keap1 Nrf2 FP 12.1 (no result: DDE Tn6 FP inh, DDE Tn7 FP inh) | Keap1 TSA inactive
COc1cccc(C(=O)N2CCCC(c3nc(-c4cccs4)no3)C2)c1 (centres undefined)	none
CC(=O)N1c2ccccc2C(C)=NCC1C(=O)NC1CCCCC1 (centres undefined)	none (no result: cardiac RTF act, C-LANA FP, Keap1 Nrf2 FP, RTF Ca sens inh)
CCCC1C2CN(C(C)C)CC=C2C(C#N)=C(N)C1(C#N)C#N (centres undefined)	cardiac RTF act 51.8, Keap1 Nrf2 FP 20.2 | Keap1 TSA inactive | Dye-only ctr inactive
O=C(O)c1cccc(-n2cccc2/C=C2/NC(=O)N(c3ccc(Cl)cc3)C2=O)c1	C-LANA FP 110.1, Keap1 Nrf2 FP 19.5, RTF Ca sens inh 74.8 | RTF Ca inh conf 55.0 | Keap1 TSA inactive
O=C(O)CC(C(=O)O)N1C(=O)/C(=C/C=C/c2ccco2)SC1=S (centres undefined)	C-LANA FP 106.0, RTF Ca sens inh 65.8 | RTF Ca inh conf 20.6 | DNA intercal 2 inactive
OC(Cc1ccncc1)(c1ccccc1)c1ccccc1	Keap1 Nrf2 FP 28.0 | Keap1 TSA inactive
CCCOc1ccc(C(=O)N2CCC(Oc3cccnc3)CC2)cc1	none (no result: cardiac RTF act, C-LANA FP, Keap1 Nrf2 FP, RTF Ca sens inh)
CC(C)(C)c1ccccc1NC(=O)NC1CCN(Cc2c(F)cccc2Cl)CC1	Keap1 Nrf2 FP 20.9 (no result: cardiac RTF act, RTF Ca sens inh) | Keap1 TSA inactive
COc1cccc(NC(=O)c2ccccc2N2C(=O)C3C4C=CC(C5CC45)C3C2=O)c1 (centres undefined)	none
Cc1ccc(C(=O)NC(=S)Nn2cnnc2)cc1	none
Cc1c(Cl)c([N+](=O)[O-])nn1CC(=O)NCc1cccs1	RTF Ca sens inh 18 | RTF Ca inh conf inactive
CC1(C)[C@@H](O[C@H]2O[C@H](C(=O)O)[C@@H](O)[C@H](O)[C@H]2O[C@@H]2O[C@H](C(=O)O)[C@@H](O)[C@H](O)[C@H]2O)CC[C@]2(C)[C@H]3C(=O)C=C4[C@@H]5C[C@@](C)(C(=O)O)CC[C@]5(C)CC[C@@]4(C)[C@]3(C)CC[C@@H]12	none (no result: cardiac RTF act, C-LANA FP, Keap1 Nrf2 FP, DDE Tn6 FP inh, DDE Tn7 FP inh, RTF Ca sens inh) | DNA intercal 2 inactive
COC(=O)C1=COC(C)C2CN3CCc4c([nH]c5ccccc45)C3CC12 (centres undefined)	cardiac RTF act 35.3, Keap1 Nrf2 FP 15.1 | Keap1 TSA inactive

High-throughput results (PubChem BioAssay)
